Measured values gathered from unrelated publications.
Each line is one published result; the experiments were not run side by side.
Target: Atypical kinase COQ8A, mitochondrial (COQ8A, Homo sapiens, UniProt Q8NI60)

| SMILES | assay | setting | remaining binding [%] |
| --- | --- | --- | --- |
| C[C@@H]1CN(c2cc(-c3nn(C)c4ccc(OC5(C)CC5)cc34)ncn2)C[C@H](C)O1 | cell-free assay, competition with immobilised ligand | 1 µM | 100 |
| COc1ccnn2ncc(-c3ccnc(N(C)C)n3)c12 | binding | 1 µM | 100 |
| C=CC(=O)N1CCC(C(=O)NCC(=O)N2CCN(c3nc(-c4cnc(N)nc4C(F)F)nc(N4CCOCC4)n3)CC2)CC1 | binding, competition with immobilised ligand | 1 µM | 78 |
| Cc1nc(Cc2cccc(C(F)(F)F)c2)sc1-c1ccc(C(N)=O)nc1 | cell-free assay, competition with immobilised ligand | 1 µM | 62 |
| Cc1cnc(Nc2ccc(C(=O)N3CCC(N4CCCC4)CC3)cc2)nc1-c1cc2ccccc2s1 | binding, competition with immobilised ligand | 1 µM | 85 |
| C[C@@H]1CN(c2ccc3ncc(-c4ccc5[nH]nc(C6CC6)c5c4)n3n2)C[C@H](C)O1 | binding, competition with immobilised ligand | 0.5 µM | 100 |
| CC(C)(C)c1ccc(-c2nc(CBr)nn2-c2cccc(O)c2)cc1 | cell-free assay, competition with immobilised ligand | 10 µM | 86 |
| O=C(c1ccc(Nc2nccc(-c3cc4ccccc4s3)n2)cc1)N1CCC(N2CCCC2)CC1 | binding, competition with immobilised ligand | 1 µM | 88 |
| C[C@@H]1CCN(c2nccc(-c3cnn4ncccc34)n2)C1 | binding | 1 µM | 100 |
| O=C(NCc1ncc(C(F)(F)F)cc1Cl)c1ccc2c(c1)C1(CCS(=O)(=O)CC1)[C@@H](C1CC1)N2S(=O)(=O)c1ccc(F)cc1 | cell-free assay, competition with immobilised ligand | 1 µM | 90 |
| O=C(Nc1c[nH]nc1C(=O)NC1CCNCC1)c1cc(F)cc(F)c1 | binding, competition with immobilised ligand | 1 µM | 100 |
| CNC(=O)[C@@H]1CC[C@@H](n2c(-c3ccc4cnccc4c3)nc3ccc(C(=O)NCc4cccc(C(N)=O)c4)cc32)C1 | binding, competition with immobilised ligand | 1 µM | 100 |
| O=C(NCCCN1CCOCC1)c1ccc(Nc2ncc(Cl)c(-c3ccc(Cl)s3)n2)cc1 | binding, competition with immobilised ligand | 1 µM | 100 |
| N#Cc1ccccc1CSc1nnc2c(n1)[nH]c1ccccc12 | binding, competition with immobilised ligand | 10 µM | 95 |
| FC(F)(F)c1ccc2c(c1)nc(-c1cccnc1)n2C1CC1 | cell-free assay, competition with immobilised ligand | 1 µM | 100 |
| CC1CCCN1c1nccc(-c2cnn3ncccc23)n1 (centres unmarked) | binding | 1 µM | 100 |
| O=C(N[C@H]1CCCCC/C=C\C2C[C@@]2(C(=O)O)NC(=O)[C@@H]2C[C@@H](Oc3ccncc3)CN2C1=O)OC1CCCC1 (some centres unmarked) | binding, competition with immobilised ligand | 1 µM | 90 |
| CN(CCCC(F)(F)F)c1nccc(-c2cnn3ncccc23)n1 | binding | 1 µM | 99 |
| CCC(=O)N[C@@H]1CC[C@H](C(=O)N(C)c2ccc(-c3nc4ccccc4o3)cc2)C1 | cell-free assay, competition with immobilised ligand | 1 µM | 99 |
| c1cnn2ncc(-c3ccnc(N4CCC45COC5)n3)c2c1 | binding | 1 µM | 100 |
| CS(=O)(=O)c1cc(C2(NC(=O)c3cncc4c3cnn4-c3ccc(F)cc3)CC2)ccn1 | cell-free assay, competition with immobilised ligand | 1 µM | 100 |
| N[C@@H]1CCN(c2nccc(-c3cnn4ncccc34)n2)C1 | binding | 1 µM | 100 |
| COc1cnc(Nc2cccc(S(N)(=O)=O)c2)nc1N1CCN(c2ccccc2)CC1 | binding, competition with immobilised ligand | 1 µM | 100 |
